ChEMBL document CHEMBL1121690, “Inhibition of cholesterol side-chain cleavage. 3. 22-azacholesterol analogues bearing aryl-substituted side chains” (J Med Chem, 1981)

Tests used:
Conditions in all cases: cattle
[1] = target: T1, cholesterol side-chain cleavage cytochrome P450 (mitochondrial) (Bos taurus, UniProt P00189); assay: Percent inhibition of cholesterol side-chain cleavage cytochrome P450 at 0.1 uM in bovine adrenocortical mitochondrial acetone powder preparations
T1 sequence (P00189 whole entry): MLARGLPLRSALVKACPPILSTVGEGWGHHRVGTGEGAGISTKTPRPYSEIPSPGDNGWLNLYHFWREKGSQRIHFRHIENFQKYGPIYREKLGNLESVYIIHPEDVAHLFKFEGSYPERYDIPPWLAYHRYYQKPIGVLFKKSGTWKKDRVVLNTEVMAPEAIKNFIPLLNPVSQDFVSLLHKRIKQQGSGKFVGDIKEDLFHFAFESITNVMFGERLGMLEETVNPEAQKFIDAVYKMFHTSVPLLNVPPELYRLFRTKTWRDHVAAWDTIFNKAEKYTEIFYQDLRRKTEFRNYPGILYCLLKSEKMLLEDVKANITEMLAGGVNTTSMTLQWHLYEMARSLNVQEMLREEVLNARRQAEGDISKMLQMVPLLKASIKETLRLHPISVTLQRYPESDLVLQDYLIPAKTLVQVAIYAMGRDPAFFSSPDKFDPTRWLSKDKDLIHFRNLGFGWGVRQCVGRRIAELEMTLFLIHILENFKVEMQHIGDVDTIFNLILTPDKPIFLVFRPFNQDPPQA
Outline: (§1)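 Inhibitors were dissolved in DMF and added to the incubation mixture before the substrate, at final concentrations of 100 µM or less. Activity was taken from the change in isotope ratios between zero time and 2 h, read by liquid scintillation counting after the isocaproic acid was driven off by heating under vacuum.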

[2] = target: T1, cholesterol side-chain cleavage cytochrome P450 (mitochondrial); assay: Percent inhibition of cholesterol side-chain cleavage cytochrome P450 at 1 uM in bovine adrenocortical mitochondrial acetone powder preparations; outline: as §1
[3] = target: T1, cholesterol side-chain cleavage cytochrome P450 (mitochondrial); assay: Percent inhibition of cholesterol side-chain cleavage cytochrome P450 at 10 uM in bovine adrenocortical mitochondrial acetone powder preparations; outline: as §1
[4] = target: T1, cholesterol side-chain cleavage cytochrome P450 (mitochondrial); assay: Percent inhibition of cholesterol side-chain cleavage cytochrome P450 at 100 uM in bovine adrenocortical mitochondrial acetone powder preparations; outline: as §1

SMILES | inhibition at 0.1 µM [1] [%] | inhibition at 1 µM [2] [%] | inhibition at 10 µM [3] [%] | inhibition at 100 µM [4] [%]
CC(NC(=O)CCc1ccccc1)C1CCC2C3CC=C4CC(O)CCC4(C)C3CCC12C (centres undefined) | 19 | – | – | –
CC(NC(=O)Cc1ccc([N+](=O)[O-])cc1)C1CCC2C3CC=C4CC(O)CCC4(C)C3CCC12C (centres undefined) | – | 22 | 49 | 39
CC(C(=O)NCc1ccccc1)C1CCC2C3CC=C4CC(O)CCC4(C)C3CCC12C (centres undefined) | – | – | 31 | 45
CC(NC(=O)Cc1ccccc1)C1CCC2C3CC=C4CC(O)CCC4(C)C3CCC12C (centres undefined) | 28 | – | 44 | –
COc1ccc(CCNC(C)C2CCC3C4CC=C5CC(O)CCC5(C)C4CCC23C)cc1 (centres undefined) | -6 | – | 40 | –
CC(NCCc1ccc(Cl)cc1)C1CCC2C3CC=C4CC(O)CCC4(C)C3CCC12C (centres undefined) | – | 22 | – | –
CC(NC(=O)c1ccccc1)C1CCC2C3CC=C4CC(O)CCC4(C)C3CCC12C (centres undefined) | 9 | 53 | 84 | 84
COc1ccc(CC(=O)NC(C)C2CCC3C4CC=C5CC(O)CCC5(C)C4CCC23C)cc1 (centres undefined) | 38 | – | – | –
CC(NC(=O)Cc1ccc(Cl)cc1)C1CCC2C3CC=C4CC(O)CCC4(C)C3CCC12C (centres undefined) | 25 | – | – | –
CC(NC(=O)Cc1cccc(I)c1)C1CCC2C3CC=C4CC(O)CCC4(C)C3CCC12C (centres undefined) | – | 18 | 73 | –
